Test results: ChEMBL document CHEMBL1137670, “First occurrence of an IMP metallo-beta-lactamase in Aeromonas caviae: IMP-19 in an isolate from France” (2007)
Values after ≈ are worked out from the molar mass of the structure shown.

Columns and labels:
Type in all cases: functional
Aeromonas caviae [1] = assay: Antimicrobial activity against Aeromonas caviae A324R by disk diffusion method
In short: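 Disk diffusion per CLSI criteria, read as inhibition zone diameter in mm.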

Escherichia coli [2] = assay: Antimicrobial activity against Escherichia coli DH5alpha expressing pIP19 containing Aeromonas caviae A324R metallo-beta-lactamase blaIMP-19 gene by broth dilution method
In short: (§1)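 Beta-lactam MICs by standard broth dilution per CLSI criteria. Recombinant DH5alpha(pIP19) carries blaIMP-19 subcloned into pK18, selected on kanamycin 30 µg/ml plus ceftazidime 4 µg/ml. DH5alpha(pJDB2) carries the 35 kb native plasmid extracted by alkaline lysis.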

Escherichia coli [3] = assay: Antimicrobial activity against Escherichia coli DH5alpha expressing pJDB2 containing Aeromonas caviae A324R metallo-beta-lactamase gene by broth dilution method; in short: as §1
Aeromonas caviae [4] = assay: Antimicrobial activity against Aeromonas caviae A324R expressing metallo-beta-lactamase IMP-19 by broth dilution method; in short: as §1
Escherichia coli [5] = assay: Antimicrobial activity against Escherichia coli DH5alpha by broth dilution method; in short: as §1

SMILES | diameter of the inhibition zone (DIZ) (Aeromonas caviae [1]) | MIC (Escherichia coli [2]) | MIC (Escherichia coli [3]) | MIC (Aeromonas caviae [4]) | MIC (Escherichia coli [5])
C[C@H]1[C@H](NC(=O)/C(=N\OC(C)(C)C(=O)O)c2csc(N)n2)C(=O)N1S(=O)(=O)O [AZTREONAM] | 24 mm | 256 µg/mL (≈ 588 µM) | 256 µg/mL (≈ 588 µM) | 512 µg/mL (≈ 1180 µM) | 
Cc1nnc(SCC2=C(C(=O)O)N3C(=O)[C@@H](NC(=O)Cn4cnnn4)[C@H]3SC2)s1 [CEFAZOLIN] |  | 256 µg/mL (≈ 563 µM) | 256 µg/mL (≈ 563 µM) | 1020 µg/mL (≈ 2250 µM) | ≤ 1 µg/mL
CO[C@@]1(NC(=O)Cc2cccs2)C(=O)N2C(C(=O)O)=C(COC(N)=O)CS[C@@H]21 [CEFOXITIN] |  | 512 µg/mL (≈ 1200 µM) | 256 µg/mL (≈ 599 µM) | 512 µg/mL (≈ 1200 µM) | 2 µg/mL (≈ 4.68 µM)
CC(C)(O/N=C(\C(=O)N[C@@H]1C(=O)N2C(C(=O)[O-])=C(C[n+]3ccccc3)CS[C@H]12)c1csc(N)n1)C(=O)O [CEFTAZIDIME] |  | 512 µg/mL (≈ 937 µM) | 128 µg/mL (≈ 234 µM) | 1020 µg/mL (≈ 1870 µM) | 4 µg/mL (≈ 7.32 µM)
O=C(O)[C@H]1/C(=C/CO)O[C@@H]2CC(=O)N21 [CLAVULANIC ACID] |  | 8 µg/mL (≈ 40.2 µM) | 4 µg/mL (≈ 20.1 µM) | 16 µg/mL (≈ 80.3 µM) | 0.5 µg/mL (≈ 2.51 µM)
C[C@@H](O)[C@H]1C(=O)N2C(C(=O)O)=C(SCCNC=N)C[C@H]12 [IMIPENEM ANHYDROUS] | 27 mm | 0.25 µg/mL (≈ 0.835 µM) | 0.25 µg/mL (≈ 0.835 µM) | 8 µg/mL (≈ 26.7 µM) | 
C[C@@H](O)[C@H]1C(=O)N2C(C(=O)O)=C(S[C@@H]3CN[C@H](C(=O)N(C)C)C3)[C@H](C)[C@H]12 [MEROPENEM] |  | 512 µg/mL (≈ 1340 µM) | 256 µg/mL (≈ 668 µM) | 1020 µg/mL (≈ 2670 µM) | ≤ 1 µg/mL
CCN1CCN(C(=O)N[C@@H](C(=O)N[C@@H]2C(=O)N3[C@@H]2SC(C)(C)[C@@H]3C(=O)O)c2ccccc2)C(=O)C1=O [PIPERACILLIN] |  | 2 µg/mL (≈ 3.86 µM) | 8 µg/mL (≈ 15.5 µM) | 256 µg/mL (≈ 495 µM) | 1 µg/mL (≈ 1.93 µM)
C[C@]1(Cn2ccnn2)[C@H](C(=O)O)N2C(=O)C[C@H]2S1(=O)=O [TAZOBACTAM] |  | 0.5 µg/mL (≈ 1.67 µM) | 0.5 µg/mL (≈ 1.67 µM) | 1 µg/mL (≈ 3.33 µM) | ≤ 0.25 µg/mL
CC1(C)S[C@@H]2[C@H](NC(=O)[C@H](C(=O)O)c3ccsc3)C(=O)N2[C@H]1C(=O)O [TICARCILLIN] |  | 1020 µg/mL (≈ 2660 µM) | 512 µg/mL (≈ 1330 µM) | 2050 µg/mL (≈ 5330 µM) | 4 µg/mL (≈ 10.4 µM)
